The values that follow come from ChEMBL document CHEMBL5126577, “Discovery of honokiol thioethers containing 1,3,4-oxadiazole moieties as potential α-glucosidase and SARS-CoV-2 entry inhibitors” (Bioorg Med Chem, 2022).

This assay deals with SARS-CoV-2. Kind of assay: Antiviral activity against pseudovirus SARS-CoV-2 spike protein infected in HEK-293T cells overexpressing ACE2 assessed as inhibition on pseudovirus infection incubated for 52 hrs by luminescence based microplate reader analysis. It is filed as functional, organism-based. The note with it: Severe acute respiratory syndrome coronavirus 2, HEK-293T. In a few lines:
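HEK-293T-ACE2h cells were pre-incubated with compound in DMEM for 2 h, then inoculated with luciferase-reporter spike pseudovirus plus 2-fold compound for about 2 h at 37 °C. The inoculum was replaced with fresh DMEM and cells were kept 48 h at 37 °C, then lysed. Luciferase luminescence was read, with virus-only cells set as 100%, and IC50 was computed.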

Bounds are passed on as bounds.

For the compound `C=CCc1cc(CSc2nnc(-c3ccccc3F)o2)c(O)c(-c2ccc(O)c(CC=C)c2)c1`, the half-maximal inhibitory concentration (IC50) – broadly, the concentration needed to halve the response being measured – was > 100 µM.

On to `C=CCc1cc(-c2cc(CC=C)c3oc(SCc4nnc(-c5cccc(Cl)c5)o4)nc3c2)c2oc(SCc3nnc(-c4cccc(Cl)c4)o3)nc2c1`, for which the IC50 was > 100 µM.

`C=CCc1cc(-c2cc(CC=C)c3oc(SCc4nnc(-c5ccccc5F)o4)nc3c2)c2oc(SCc3nnc(-c4ccccc4F)o3)nc2c1`: the IC50 was > 100 µM.

Consider `C=CCc1cc(-c2cc(CC=C)c3oc(SCc4nnc(-c5ccccc5C)o4)nc3c2)c2oc(SCc3nnc(-c4ccccc4C)o3)nc2c1`, for which the IC50 was > 100 µM.

On to `C=CCc1cc(-c2cc(CC=C)c3oc(SCc4nnc(-c5ccc(C)cc5)o4)nc3c2)c2oc(SCc3nnc(-c4ccc(C)cc4)o3)nc2c1`, for which the IC50 is > 100 µM.

With `C=CCc1cc(-c2cc(CC=C)c3oc(SCc4nnc(-c5cccc(F)c5)o4)nc3c2)c2oc(SCc3nnc(-c4cccc(F)c4)o3)nc2c1`, the IC50 is > 100 µM.

Regarding `C=CCc1cc(-c2cc(CC=C)c3oc(SCc4nnc(-c5ccc(Cl)cc5)o4)nc3c2)c2oc(SCc3nnc(-c4ccc(Cl)cc4)o3)nc2c1`, the IC50 was > 100 µM.

In the case of `C=CCc1cc(-c2cc(CC=C)c3oc(SCc4nnc(-c5ccc(Br)cc5)o4)nc3c2)c2oc(SCc3nnc(-c4ccc(Br)cc4)o3)nc2c1`, the IC50 is > 100 µM.

In the case of `C=CCc1cc(-c2cc(CC=C)c3oc(SCc4nnc(-c5cccc(OC)c5)o4)nc3c2)c2oc(SCc3nnc(-c4cccc(OC)c4)o3)nc2c1`, the IC50 was > 100 µM.

As for `C=CCc1cc(-c2cc(CC=C)c3oc(SCc4nnc(-c5ccccc5)o4)nc3c2)c2oc(SCc3nnc(-c4ccccc4)o3)nc2c1`, the IC50 was > 100 µM.

Consider `C=CCc1cc(-c2cc(CC=C)c3oc(SCc4nnc(-c5ccc(F)cc5)o4)nc3c2)c2oc(SCc3nnc(-c4ccc(F)cc4)o3)nc2c1`, for which the IC50 is > 100 µM.

On to `C=CCc1cc(CSc2nnc(-c3cccnc3)o2)c(O)c(-c2ccc(O)c(CC=C)c2)c1`, for which the IC50 was 45.6 µM.

On to `C=CCc1cc(-c2cc(CC=C)c3oc(SCc4nnc(-c5cccc(Br)c5)o4)nc3c2)c2oc(SCc3nnc(-c4cccc(Br)c4)o3)nc2c1`, for which the IC50 is > 100 µM.

As to `C=CCc1cc(-c2cc(CC=C)c3oc(SCc4nnc(-c5ccc(OC)cc5)o4)nc3c2)c2oc(SCc3nnc(-c4ccc(OC)cc4)o3)nc2c1`, the IC50 is > 100 µM.

For the compound `C=CCc1cc(-c2cc(CC=C)c3oc(SCc4nnc(-c5ccccc5OC)o4)nc3c2)c2oc(SCc3nnc(-c4ccccc4OC)o3)nc2c1`, the IC50 is > 100 µM.

Take `C=CCc1cc(-c2cc(CC=C)c3oc(SCc4nnc(-c5ccccc5Cl)o4)nc3c2)c2oc(SCc3nnc(-c4ccccc4Cl)o3)nc2c1`: the 50% inhibitory concentration (IC50) came out at 84.4 µM.

For the compound `C=CCc1cc(-c2cc(CC=C)c3oc(SCc4nnc(-c5cccc(C)c5)o4)nc3c2)c2oc(SCc3nnc(-c4cccc(C)c4)o3)nc2c1`, the half-inhibitory concentration (IC50) was > 100 µM.

Regarding `C=CCc1cc(CSc2nnc(-c3ccccc3Cl)o2)c(O)c(-c2ccc(O)c(CC=C)c2)c1`, the IC50 amounted to 85.2 µM.

Regarding `C=CCc1cc(CSc2nnc(-c3ccccc3)o2)c(O)c(-c2ccc(O)c(CC=C)c2)c1`, the IC50 came out at 17 µM.

Regarding `C=CCc1cc(CSc2nnc(-c3ccccc3C)o2)c(O)c(-c2ccc(O)c(CC=C)c2)c1`, the IC50 was > 100 µM.

Regarding `C=CCc1cc(-c2cc(CC=C)c3oc(SCc4nnc(-c5ccccc5Br)o4)nc3c2)c2oc(SCc3nnc(-c4ccccc4Br)o3)nc2c1`, the concentration for half-maximal inhibition (IC50) is > 100 µM.

With `C=CCc1ccc(O)c(-c2ccc(O)c(CC=C)c2)c1` [HONOKIOL], the IC50 is > 50 µM.
